How the values were obtained:
[1] = target: T1, Amine oxidase [flavin-containing] A (Homo sapiens, UniProt P21397); experiment: Inhibition of human MAOA pre-incubated for 10 mins before p-tyramine substrate addition and measured after 10 mins by amplex red reagent-based microplate fluorescence reader analysis
T1 sequence (P21397 whole entry): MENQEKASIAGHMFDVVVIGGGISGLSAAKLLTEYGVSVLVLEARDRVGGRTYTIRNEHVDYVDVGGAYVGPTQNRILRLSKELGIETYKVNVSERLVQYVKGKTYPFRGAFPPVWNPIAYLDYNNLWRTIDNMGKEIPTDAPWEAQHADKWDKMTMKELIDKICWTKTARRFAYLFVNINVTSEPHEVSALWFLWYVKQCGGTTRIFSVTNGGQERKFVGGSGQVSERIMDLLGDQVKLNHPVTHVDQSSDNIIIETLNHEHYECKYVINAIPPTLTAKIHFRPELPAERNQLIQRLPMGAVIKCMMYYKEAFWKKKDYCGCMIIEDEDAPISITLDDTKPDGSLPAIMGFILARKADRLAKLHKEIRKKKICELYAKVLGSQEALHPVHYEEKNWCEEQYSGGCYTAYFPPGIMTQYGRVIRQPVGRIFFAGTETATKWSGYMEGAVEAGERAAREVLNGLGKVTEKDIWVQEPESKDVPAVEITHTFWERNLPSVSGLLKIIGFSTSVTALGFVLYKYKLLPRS

[2] = target: T2, Amine oxidase [flavin-containing] B (Homo sapiens, UniProt P27338); experiment: Inhibition of human MAOB at 0.1 mM pre-incubated for 10 mins before p-tyramine substrate addition and measured after 10 mins by amplex red reagent-based microplate fluorescence reader analysis
T2 sequence (P27338 whole entry): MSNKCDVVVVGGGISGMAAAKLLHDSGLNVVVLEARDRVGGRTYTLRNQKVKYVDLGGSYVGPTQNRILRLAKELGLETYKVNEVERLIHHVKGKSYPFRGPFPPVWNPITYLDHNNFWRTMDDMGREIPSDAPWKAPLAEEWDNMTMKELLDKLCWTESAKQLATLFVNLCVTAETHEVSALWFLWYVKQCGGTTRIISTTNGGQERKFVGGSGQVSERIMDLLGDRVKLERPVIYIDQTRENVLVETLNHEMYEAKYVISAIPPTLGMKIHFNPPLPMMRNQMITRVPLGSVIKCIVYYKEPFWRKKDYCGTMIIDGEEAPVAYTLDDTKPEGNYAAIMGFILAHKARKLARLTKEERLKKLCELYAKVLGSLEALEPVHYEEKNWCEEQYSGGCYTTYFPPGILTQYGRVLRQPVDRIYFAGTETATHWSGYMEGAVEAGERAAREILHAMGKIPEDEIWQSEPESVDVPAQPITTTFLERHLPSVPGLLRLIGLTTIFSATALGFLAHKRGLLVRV
Outline: (§1)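 The reaction in 50 mM phosphate buffer (pH 7.4) was preincubated with enzyme and test compound at 37 °C for 10 min. p-Tyramine (3 mM solution) and Amplex Red reagent were then added, and the mix was held at 37 °C for 10 min. Resorufin fluorescence (ex 544, em 590 nm) from H2O2 was read. Percent inhibition was taken at 100 μM final concentration, in triplicate.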

[3] = target: T2, Amine oxidase [flavin-containing] B
[4] = target: T1, Amine oxidase [flavin-containing] A; experiment: Inhibition of human MAOA at 0.1 mM pre-incubated for 10 mins before p-tyramine substrate addition and measured after 10 mins by amplex red reagent-based microplate fluorescence reader analysis; outline: as §1

Row | IC50 [1] [µM] | inhibition at 100 µM [2] [%] | IC50 [3] [µM] | inhibition at 100 µM [4] [%] | inhibition (INH) ([2]; 100 µM) [%] | inhibition (INH) ([4]; 100 µM) [%] | Structure (SMILES)
1 | 3.07 | > 50 | 2.99 | > 50 |  |  | CN1c2c(nn(-c3ccc(/C=N/NC(=S)NCN4CCOCC4)cc3)c2-c2ccccc2)-c2ccccc2S1(=O)=O
2 | 31.2 | 36 |  | > 50 |  |  | Cc1c2c(nn1-c1ccc(/C=N/NC(N)=S)cc1)-c1ccccc1S(=O)(=O)N2C
3 | 2.33 | > 50 | 6.99 | > 50 |  |  | CN1c2c(nn(-c3ccc(/C=N/NC(=S)Nc4ccc(F)cc4)cc3)c2-c2ccccc2)-c2ccccc2S1(=O)=O
4 | 3.69 | > 50 | 4.15 | > 50 |  |  | Cc1c2c(nn1-c1ccc(/C=N/NC(=S)Nc3ccccc3)cc1)-c1ccccc1S(=O)(=O)N2C
5 | 64.8 | > 50 | 4.34 | > 50 |  |  | Cc1c2c(nn1-c1ccc(/C=N/NC(=S)NCN3CCOCC3)cc1)-c1ccccc1S(=O)(=O)N2C
6 | 7.73 | > 50 | 20.9 | > 50 |  |  | CN1c2c(nn(-c3ccc(/C=N/NC(=S)Nc4cccc(Cl)c4)cc3)c2-c2ccccc2)-c2ccccc2S1(=O)=O
7 | 76.2 | > 50 | 4.72 | > 50 |  |  | Cc1c2c(nn1-c1ccc(/C=N/NC(=S)NCc3ccccc3)cc1)-c1ccccc1S(=O)(=O)N2C
8 | 1.77 | > 50 | 2.91 | > 50 |  |  | CCc1ccc(NC(=S)N/N=C/c2ccc(-n3nc4c(c3C)N(C)S(=O)(=O)c3ccccc3-4)cc2)cc1
9 | 3.49 | > 50 | 0.43 | > 50 |  |  | Cc1c2c(nn1-c1ccc(/C=N/NC(=S)Nc3ccc(Cl)cc3)cc1)-c1ccccc1S(=O)(=O)N2C
10 | 30.2 | 41 |  | > 50 |  |  | Cc1c2c(nn1-c1ccc(/C=N/NC(=S)Nc3ccc(F)cc3)cc1)-c1ccccc1S(=O)(=O)N2C
11 | 0.01 | > 50 | 3.13 | > 50 |  |  | Cc1ccccc1NC(=S)N/N=C/c1ccc(-n2nc3c(c2C)N(C)S(=O)(=O)c2ccccc2-3)cc1
12 | 65.7 | > 50 | 0.77 | > 50 |  |  | Cc1cccc(C)c1NC(=S)N/N=C/c1ccc(-n2nc3c(c2-c2ccccc2)N(C)S(=O)(=O)c2ccccc2-3)cc1
13 | 8.18 | > 50 | 0.02 | > 50 |  |  | CCc1ccc(NC(=S)N/N=C/c2ccc(-n3nc4c(c3-c3ccccc3)N(C)S(=O)(=O)c3ccccc3-4)cc2)cc1
14 | 27.2 | > 50 | 2.49 | > 50 |  |  | CN1c2c(nn(-c3ccc(/C=N/NC(=S)Nc4ccccc4)cc3)c2-c2ccccc2)-c2ccccc2S1(=O)=O
15 | 1.42 | > 50 | 3.83 | > 50 |  |  | Cc1c2c(nn1-c1ccc(/C=N/NC(=S)Nc3ccccc3F)cc1)-c1ccccc1S(=O)(=O)N2C
16 | 0.54 | 19 |  | > 50 |  |  | CN1c2c(nn(-c3ccc(/C=N/NC(=S)Nc4ccccc4F)cc3)c2-c2ccccc2)-c2ccccc2S1(=O)=O
17 | 9.02 | > 50 | 1.76 | > 50 |  |  | CN1c2c(nn(-c3ccc(/C=N/NC(=S)Nc4cccc(F)c4)cc3)c2-c2ccccc2)-c2ccccc2S1(=O)=O
18 | 0.47 | > 50 | 1.68 | > 50 |  |  | Cc1c2c(nn1-c1ccc(/C=N/NC(=S)Nc3cccc(F)c3)cc1)-c1ccccc1S(=O)(=O)N2C
19 | 0.003 | > 50 | 29.5 | > 50 |  |  | Cc1ccc(NC(=S)N/N=C/c2ccc(-n3nc4c(c3C)N(C)S(=O)(=O)c3ccccc3-4)cc2)cc1
20 | 0.97 | > 50 | 2.39 | > 50 |  |  | CN1c2c(nn(-c3ccc(/C=N/NC(N)=S)cc3)c2-c2ccccc2)-c2ccccc2S1(=O)=O
21 | 9.15 | > 50 | 0.75 | > 50 |  |  | Cc1ccc(NC(=S)N/N=C/c2ccc(-n3nc4c(c3-c3ccccc3)N(C)S(=O)(=O)c3ccccc3-4)cc2)c(C)c1
22 | 10.6 | > 50 | 0.64 | > 50 |  |  | CN1c2c(nn(-c3ccc(/C=N/NC(=S)NCc4ccccc4)cc3)c2-c2ccccc2)-c2ccccc2S1(=O)=O
23 | 1.13 | > 50 | 0.11 | > 50 |  |  | Cc1ccc(NC(=S)N/N=C/c2ccc(-n3nc4c(c3C)N(C)S(=O)(=O)c3ccccc3-4)cc2)c(C)c1
24 | 33.8 | > 50 | 0.68 | > 50 |  |  | CN1c2c(nn(-c3ccc(/C=N/NC(=S)Nc4ccccc4Cl)cc3)c2-c2ccccc2)-c2ccccc2S1(=O)=O
25 | 1.11 | > 50 | 2.89 | > 50 |  |  | Cc1c2c(nn1-c1ccc(/C=N/NC(=S)Nc3cccc(Cl)c3)cc1)-c1ccccc1S(=O)(=O)N2C
26 | 2.06 | > 50 | 3.27 | > 50 |  |  | CN1c2c(nn(-c3ccc(/C=N/NC(=S)Nc4ccc(Cl)cc4)cc3)c2-c2ccccc2)-c2ccccc2S1(=O)=O
27 |  |  |  |  | > 50 | > 50 | Cc1cccc(C)c1NC(=S)N/N=C/c1ccc(-n2nc3c(c2C)N(C)S(=O)(=O)c2ccccc2-3)cc1
28 | 4.06 | > 50 | 6.21 | > 50 |  |  | Cc1c2c(nn1-c1ccc(/C=N/NC(=S)Nc3ccccc3Cl)cc1)-c1ccccc1S(=O)(=O)N2C

From ChEMBL document CHEMBL4138062, “Pyrazolobenzothiazine-based carbothioamides as new structural leads for the inhibition of monoamine oxidases: design, synthesis, in vitro bioevaluation and molecular docking studies” (Medchemcomm, 2017)
